In ChEMBL document CHEMBL1148636, “Novel analogues of degarelix incorporating hydroxy-, methoxy-, and pegylated-urea moieties at positions 3, 5, 6 and the N-terminus. Part III” (J Med Chem, 2006):
Numbered stars: 1 amine (or outer) side, 2 acyl side, 3 side chain; on linkers, the order of the positions; unused ones are H or OH. Square brackets hold non-standard residues; d marks the D form. Peptide text beside a SMILES is read from it. * marks the point of attachment. Dihydroorotyl(S) = O=C1C[C@@H](C(=O)*)NC(=O)N1; dPhe(4-NH2) = Nc1ccc(C[C@@H](N)C(=O)O)cc1; dPhe(4-Cl) = N[C@H](Cc1ccc(Cl)cc1)C(=O)O; Phe(4-NH2) = Nc1ccc(C[C@H](N)C(=O)O)cc1; d2Nal = N[C@H](Cc1ccc2ccccc2c1)C(=O)O; Lys(iPr) = CC(C)NCCCC[C@H](N)C(=O)O; NHCH2CH2OCH2CH2OEt = CCOCCOCCN*; d3Pal = N[C@H](Cc1cccnc1)C(=O)O; Methoxycarbamoyl = CONC(=O)*; CO = O=C([*:1])[*:2]

Columns and labels:
[1] = molecular target: T1, Gonadotropin-releasing hormone receptor (Homo sapiens, UniProt P30968); assay: Antagonist activity at human GnRH receptor expressed in HEK293 cells as inhibition of GnRH-induced LH secretion by reporter gene assay; type: functional, cell-based
T1 sequence (P30968 whole entry): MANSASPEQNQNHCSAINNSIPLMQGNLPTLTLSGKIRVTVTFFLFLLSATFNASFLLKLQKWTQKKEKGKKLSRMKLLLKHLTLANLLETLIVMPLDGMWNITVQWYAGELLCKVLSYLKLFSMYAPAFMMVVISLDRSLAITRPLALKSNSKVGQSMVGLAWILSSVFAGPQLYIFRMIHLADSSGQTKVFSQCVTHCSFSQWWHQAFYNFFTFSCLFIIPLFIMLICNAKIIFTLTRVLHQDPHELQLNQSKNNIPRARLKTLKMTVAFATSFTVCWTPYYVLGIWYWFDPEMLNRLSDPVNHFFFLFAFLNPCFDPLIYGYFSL
Method in brief: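 HEK293 cells stably expressing cloned human GnRH receptor plus luciferase reporter under LH alpha subunit promoter; plated 5 × 10^4 cells/well, overnight 37 °C. Compounds in 1% DMSO, 11 half-log concentrations in duplicate, 10 min preincubation, then GnRH 1 nM final, ≥5 h at 37 °C; luminescence read. Percent of control fitted to IC50; geometric mean of ≥2 independent experiments.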

[2] = tested on: Rattus norvegicus; assay: Inhibition of GnRH-induced LH secretion in Sprague-Dawley rat at 50 ug, sc for 96 hrs; type: functional
Method in brief: (§1)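 Male rats castrated ten days earlier (≥5 per group) injected sc with 50 μg peptide in 50 μL 5% mannitol (0.6% DMSO in the stock); vehicle controls run alongside. Tail-tip blood taken pre-dose and at 3, 72, 96, 120, 144, 168 and sometimes 192 h; plasma LH by RIA, all samples of one experiment in the same assay; >80% inhibition scored.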

[3] = tested on: Rattus norvegicus; assay: Inhibition of GnRH-induced LH secretion in Sprague-Dawley rat at 50 ug, sc for 3 hrs; type: functional; method in brief: as §1

`CONC(=O)Nc1ccc(C[C@@H](NC(=O)[C@H](Cc2ccc(NC(=O)[C@@H]3CC(=O)NC(=O)N3)cc2)NC(=O)[C@H](CO)NC(=O)[C@@H](Cc2cccnc2)NC(=O)[C@@H](Cc2ccc(Cl)cc2)NC(=O)[C@@H](Cc2ccc3ccccc3c2)NC(C)=O)C(=O)N[C@@H](CC(C)C)C(=O)N[C@@H](CCCCNC(C)C)C(=O)N2CCC[C@H]2C(=O)N[C@H](C)C(N)=O)cc1` (Ac-[d2Nal][dPhe(4-Cl)][d3Pal]S[Phe(4-NH2)](Dihydroorotyl(S))[dPhe(4-NH2)](Methoxycarbamoyl)L[Lys(iPr)]P[dA]-NH2) was tested. Which IC50 [1] did it give?
The IC50 was 0.51 nM.

What about the Inhibition [2] of the same molecule?
Its Inhibition is over 80%.

How did the IC50 [1] turn out when `CCOCCOCCNC(=O)N[C@H](Cc1ccc2ccccc2c1)C(=O)N[C@H](Cc1ccc(Cl)cc1)C(=O)N[C@H](Cc1cccnc1)C(=O)N[C@@H](CO)C(=O)N[C@@H](Cc1ccc(NC(=O)[C@@H]2CC(=O)NC(=O)N2)cc1)C(=O)N[C@H](Cc1ccc(NC(=O)NOC)cc1)C(=O)N[C@@H](CC(C)C)C(=O)N[C@@H](CCCCNC(C)C)C(=O)N1CCC[C@H]1C(=O)N[C@H](C)C(N)=O` ({NHCH2CH2OCH2CH2OEt-CO}-[d2Nal][dPhe(4-Cl)][d3Pal]S[Phe(4-NH2)](Dihydroorotyl(S))[dPhe(4-NH2)](Methoxycarbamoyl)L[Lys(iPr)]P[dA]-NH2) was run?
Its IC50 is 1.61 nM.

And the Inhibition [3]?
The Inhibition was over 80%.
